Tests used:
[1] = target: T1, Muscarinic acetylcholine receptor M4 (Homo sapiens) (UniProt P08173); assay: Positive allosteric modulation at human M4 mAChR expressed in Flp-In-CHO cells co-expressing CAMYEL biosensor assessed as change in maximum ACh-mediated response at 10 uM incubated for 5 mins by BRET assay relative to control; format: cell-based
T1 sequence (whole entry): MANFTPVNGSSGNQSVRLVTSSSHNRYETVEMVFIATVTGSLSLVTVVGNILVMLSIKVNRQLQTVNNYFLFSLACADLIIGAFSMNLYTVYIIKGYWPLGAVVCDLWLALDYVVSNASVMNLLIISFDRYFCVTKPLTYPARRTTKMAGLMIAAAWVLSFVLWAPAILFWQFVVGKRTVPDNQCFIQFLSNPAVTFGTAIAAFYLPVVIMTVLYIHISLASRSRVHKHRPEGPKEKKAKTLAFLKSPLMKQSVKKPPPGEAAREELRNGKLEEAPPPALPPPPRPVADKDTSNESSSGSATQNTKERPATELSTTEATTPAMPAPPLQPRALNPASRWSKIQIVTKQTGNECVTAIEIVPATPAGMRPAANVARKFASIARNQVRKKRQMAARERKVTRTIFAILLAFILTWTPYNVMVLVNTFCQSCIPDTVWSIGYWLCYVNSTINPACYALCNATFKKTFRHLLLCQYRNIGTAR
Procedure, shortened: (§1)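 FlpInCHO cells stably expressing human M4 mAChR, transiently transfected with CAMYEL cAMP BRET biosensor (60 ng/well, PEI), assayed 48 h later in HBSS pH 7.4. Full ACh concentration-response curve alone or with modulator at 1 or 10 μM, co-added with coelenterazine h (5 μM), 5 min, 37 °C. Three-parameter logistic fit; ACh curve values subtracted from ACh+modulator values. Δbaseline and ΔEmax given as % of maximal ACh response without modulator. 4 experiments in duplicate, SEM pooled.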

[2] = target: T1, Muscarinic acetylcholine receptor M4 (Homo sapiens); assay: Positive allosteric modulation at human M4 mAChR expressed in Flp-In-CHO cells co-expressing CAMYEL biosensor assessed as change in ACh-mediated response incubated for 5 mins by BRET assay; format: cell-based; details: filed as positive allosteric modulator; procedure, shortened: as §1
[3] = target: T1, Muscarinic acetylcholine receptor M4 (Homo sapiens); assay: […] human M4 mAChR expressed in Flp-In-CHO cells co-expressing CAMYEL biosensor assessed as change in baseline response at 10 uM incubated for 5 mins by BRET assay relative to control; format: cell-based; procedure, shortened: as §1
[4] = target: T1, Muscarinic acetylcholine receptor M4 (Homo sapiens); assay: Positive allosteric modulation at human M4 mAChR expressed in Flp-In-CHO cells co-expressing CAMYEL biosensor assessed as efficacy of ACh-mediated cAMP signalling (log tau B) incubated for 5 mins by BRET assay; format: functional, cell-based; details: filed as positive allosteric modulator
Procedure, shortened: (§2)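 CAMYEL-transfected FlpInCHO-hM4 cells (48 h post-transfection) given ACh and modulator concentration ranges in full interaction design, 5 min at 37 °C; BRET read with coelenterazine h. Fit to complete operational model of allosterism and agonism with ACh KA and modulator KB fixed from binding assays. Gives log τB and log αβ. 4–5 experiments in duplicate.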

[5] = target: T1, Muscarinic acetylcholine receptor M4 (Homo sapiens); assay: Displacement of 3[H]-NMS from human M4 mAChR expressed in Flp-In-CHO cells assessed as binding co-operativity (log alpha) incubated for 6 hrs in presence of ACh by microbeta2 plate reader assay; format: cell-based; details: filed as positive allosteric modulator
Procedure, shortened: (§3)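 Intact FlpInCHO-hM4 cells, 20,000/well grown overnight, in HBSS pH 7.4 with [3H]-NMS 0.5 nM, ACh (0.01 μM–10 mM) and modulator (0.1–10 μM), shaken 6 h at room temperature. Washed with ice-cold 0.9% NaCl, then scintillation counting. Nonspecific binding defined with 10 μM atropine. pKB and log α(ACh) from global fit to allosteric ternary complex model, with log α′(NMS) fixed at –3 under strong negative cooperativity. 4–5 experiments in duplicate.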

[6] = target: T1, Muscarinic acetylcholine receptor M4 (Homo sapiens); assay: Displacement of 3[H]-NMS from human M4 mAChR expressed in Flp-In-CHO cells assessed as binding constant incubated for 6 hrs by microbeta2 plate reader assay; format: cell-based; details: filed as positive allosteric modulator; procedure, shortened: as §3
[7] = target: T1, Muscarinic acetylcholine receptor M4 (Homo sapiens); assay: Positive allosteric modulation at Rluc-tagged human M4 mAChR expressed in Flp-In-CHO cells co-expressing eYFP-tagged beta-arrestin 2 assessed as efficacy of ACh-mediated beta-arrestin 2 recruitment (log tau B) incubated for 5 mins by luminometry; format: cell-based; details: filed as positive allosteric modulator
Procedure, shortened: (§4)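 FlpInCHO cells co-transfected with human M4-Rluc8 (20 ng/well) and β-arrestin-2-eYFP (80 ng/well) using PEI, assayed after 48 h. Coelenterazine h (5 μM) preincubated 5 min, then ACh plus modulator ranges for 5 min at 37 °C; BRET at 475/535 nm. Fit to simplified operational model with slope 1 and KB fixed from binding. 4–5 experiments in duplicate.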

[8] = target: T1, Muscarinic acetylcholine receptor M4 (Homo sapiens); assay: Positive allosteric modulation at Rluc-tagged human M4 mAChR expressed in Flp-In-CHO cells co-expressing eYFP-tagged beta-arrestin 2 assessed as ACh-mediated beta-arrestin 2 recruitment co-operativity (log alpha beta) incubated for 5 mins by luminometry; format: cell-based; details: filed as positive allosteric modulator; procedure, shortened: as §4
[9] = target: T1, Muscarinic acetylcholine receptor M4 (Homo sapiens); assay: Positive allosteric modulation at human M4 mAChR expressed in Flp-In-CHO cells co-expressing CAMYEL biosensor assessed as ACh-mediated cAMP signalling co-operativity (log alpha beta) incubated for 5 mins by BRET assay; format: functional, cell-based; details: filed as positive allosteric modulator; procedure, shortened: as §2
[10] = filed as positive allosteric modulator

SMILES	Emax [1, 10]	deltapEC50 [2]	Activity [3, 10]	log(activity) [4]	log(activity) [5]	pKb [6]	Emax [1]	log(activity) [7]	log(activity) [8]	log(activity) [9]	Activity [3]
Cc1ccc(-c2cnn(CC3CCCC3)c2)c(-c2ccc3c(c2)C(=O)NC3)n1	73.3%	2.57	89.7%								
Cc1ccc(-c2cnn(CC3CCCC3)c2)c(-c2cccc(N)c2)n1	53.5%	1.35	51.7%								
Cc1ccc(-c2cnn(CC(C)C)c2)c(-c2ccc3c(c2)C(=O)N(C)C3)n1	84.8%	1.36	108%								
Cc1ccc(-c2cnn(CC3CCCC3)c2)c(-c2ccc(N)cc2)n1	80.6%	1.31	88.1%								
CC(=O)Nc1cccc(-c2nc(C)ccc2-c2cnn(CC3CCCC3)c2)c1	57.7%	1.63	52.2%								
Cc1ccc(-c2ccc3c(c2)C(=O)N(C)C3)c(-c2cnn(CC3CCOCC3)c2)n1		0.58					3.58%				4.76%
Cc1ccc(-n2cc(CC3CCCC3)nn2)c(-c2ccc3c(c2)C(=O)N(C)C3)n1		1.06					13.9%				24.5%
Cc1ccc(-c2cnn(CC3CCCC3)c2)c(-c2cccc(C(N)=O)c2)n1	65.6%	1.33	77.3%								
CNC(=O)c1cccc(-c2nc(C)ccc2-c2cnn(CC3CCCC3)c2)c1	61.3%	1.99	78.2%								
Cc1ccc(-c2cnn(CC3CCN(C(=O)OC(C)(C)C)CC3)c2)c(-c2ccc3c(c2)C(=O)N(C)C3)n1	52.5%	0.6									5.53%
Cc1ccc(-c2cn(CC3CCCC3)nn2)c(-c2ccc3c(c2)C(=O)N(C)C3)n1		1.07					11.8%				20%
Cc1ccc(-c2cnn(Cc3ccccc3)c2)c(-c2ccc3c(c2)C(=O)N(C)C3)n1	63.8%	1.87	77.1%								
Cc1ccc(-c2cnn(C)c2)c(-c2ccc3c(c2)C(=O)N(C)C3)n1		0.57					27%				13.7%
Cc1ccc(-c2cnn(CC3CCCC3)c2)c(-c2ccc3c(c2)NC(=O)C3)n1		1.24					39%				18.6%
Cc1ccc(-c2cnn(CC3CCCC3)c2)c(-c2ccccc2)n1		1.15		0.04	1.98	4.68	21.8%	0.87	1.87	2.46	32.1%
Cc1ccc(-c2cnn(CC3CCCC3)c2)c(-c2cccc(C(=O)N(C)C)c2)n1	97.7%	0.25		-0.58	1.47	4.49		-0.83	1.06	2.03	33.2%

Further lines, results first:

Emax [1, 10]	deltapEC50 [2]	Activity [3, 10]	log(activity) [4]	log(activity) [5]	pKb [6]	Emax [1]	log(activity) [7]	log(activity) [8]	log(activity) [9]	Activity [3]	SMILES
66.6%	1.49	90.6%									CN1Cc2ccc(-c3ccncc3-c3cnn(CC4CCCC4)c3)cc2C1=O
	-0.34	48.5%	-0.74	1.41	4.55	35.1%	0.07	0.94	1.81		CN1Cc2ccc(-c3nccnc3-c3cnn(CC4CCCC4)c3)cc2C1=O
47.1%	1.16	86.7%									Cc1ccc(-c2cnn(CC3CCOCC3)c2)c(-c2ccc3c(c2)C(=O)N(C)C3)n1
69.6%	1.64	102%	-0.54	1.95	5.84		0.64	1.29	2.22		Cc1ccc(-c2cnn(CC3CC3)c2)c(-c2ccc3c(c2)C(=O)N(C)C3)n1
	0.63					25.6%				6.49%	CN1Cc2ccc(-c3ccccc3-c3cnn(CC4CCCC4)c3)cc2C1=O
74%	1.05	124%									Cc1ccc(-c2cnn(CC3CCC3)c2)c(-c2ccc3c(c2)C(=O)N(C)C3)n1
63.9%	0.73	106%	-0.88	1.92	6.11		0.56	1.1	2.01		Cc1ccc(-c2cnn(CC3CCCCC3)c2)c(-c2ccc3c(c2)C(=O)N(C)C3)n1
56.8%	0.17	47.2%									CN1Cc2ccc(-c3cnccc3-c3cnn(CC4CCCC4)c3)cc2C1=O
50.5%	2.11	83.3%									CCCN1Cc2ccc(-c3nc(C)ccc3-c3cnn(CC4CCCC4)c3)cc2C1=O
41.6%	0.88		-0.81	2.18	5.33		0.51	2.09	2.47	13%	CN1Cc2ccc(-c3ncccc3-c3cnn(CC4CCCC4)c3)cc2C1=O

Source: ChEMBL document CHEMBL5620424, “Design, synthesis and evaluation of novel 2-phenyl-3-(1H-pyrazol-4-yl)pyridine positive allosteric modulators for the M4 mAChR” (Eur J Med Chem, 2023)
